Experimental data from paper PMC11790068 (Journal of medicinal chemistry, 2015).
“Also recorded” adds a separate entry of the source.

Tests used:
[1] = biological target: C-L activity responsible β1 subunit of purified 20S human proteasome (Homo sapiens, UniProt P28072); assay: Enzyme kinetics assay, C-L activity of purified 20S proteasome; assay type: biochemical; details: result in words
How it was run: (§1)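 Purified human 20S constitutive and immunoproteasome (0.5 µg/mL) was preincubated with test compound for 30 min at room temperature in 20 mM Tris-HCl, 0.5 mM EDTA, 0.035% SDS. Reactions were started with a subunit-selective AMC substrate: β1 Ac-nLPnLD-AMC 100 µM; β2/β2i Boc-LRR-AMC 200 µM; β5 Ac-WLA-AMC 20 µM; β1i Ac-PAL-AMC 100 µM; β5i Ac-ANW-AMC 100 µM. AMC fluorescence (ex 360/em 460 nm) was followed for 90 min at room temperature.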

[2] = system: CT-L activity of purified 20S human proteasomes (β5, β5i, β1i); assay: Enzyme kinetics assay, CT-L activity of purified 20S proteasomes; assay type: biochemical; details: for Inhibition of the CT-L activity of purified proteasomes: purified 20S CP and IP, β5, β5i, β1i, result in words; for Activation of the CT-L activity of proteasomes: at 10 μM, purified proteasomes
How it was run: as §1

[3] = system: proteasomal CT-L activity of RPMI 8226 cell extracts; assay: CT-L activity of proteasomes in cell extracts; assay type: biochemical, human; details: result in words
How it was run: (§2)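 Cytosolic extracts of RPMI-8226 cells were prepared by the Kisselev and Goldberg method and used in place of purified 20S proteasome. Hydrolysis of fluorogenic substrates was measured as AMC release: Suc-LLVY-AMC for CT-L, Z-LLE-AMC for C-L and Boc-LRR-AMC for T-L activity. Fluorescence was read at excitation 360 and emission 460 nm.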

[4] = system: proteasome in RPMI 8226 cell lysates (Suc-LLVY-AMC hydrolysis); assay: Jump dilution reversibility assay; assay type: biochemical, human
How it was run: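 RPMI 8226 lysate (30 µg total protein) was incubated with test compound at 10 µM in 20S proteasome assay buffer for 30 min at room temperature. Baseline Suc-LLVY-AMC hydrolysis was recorded in a cuvette. The mixture was then rapidly diluted 25-fold in assay buffer (10 to 0.4 µM compound), and substrate hydrolysis was monitored for about 30 min.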

LNCaP tumors = assay: In vivo efficacy assay, LNCaP xenograft; design: species or system mouse; details: 5 mg/kg i.p. twice a week for 4 weeks
[5] = system: BxPC-3 cell lines with acquired resistance to bortezomib or carfilzomib; assay: Cytotoxicity in bortezomib- or carfilzomib-resistant BxPC-3 sublines; assay type: cell-based, human; details: BxPC-3 sublines adapted to 60 nM bortezomib or 200 nM carfilzomib
[6] = system: cancer cell lines including LNCaP prostate cancer cells; assay: Cytotoxicity of G4-1 in cancer cell lines; assay type: cell-based, human; details: variety of cancer cell lines including LNCaP; 72 h
How it was run: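 Log-phase adherent cells were seeded at 7,000–10,000 per well; suspension RPMI 8226 cells were pelleted and seeded at 10,000 per well. Viability was read after 72 h by CellTiter Glo luminescence or CellTiter 96 Aqueous One absorbance.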

[7] = system: proteasomal T-L activity of RPMI 8226 cell extracts; assay: T-L activity of proteasomes in cell extracts; assay type: biochemical, human; details: result in words
How it was run: as §2

[8] = biological target: T1, proteasomal C-L activity of RPMI 8226 cell extracts (Homo sapiens, UniProt P28072); assay: C-L activity of proteasomes in cell extracts; assay type: biochemical; details: result in words
T1 sequence (P28072 1-239): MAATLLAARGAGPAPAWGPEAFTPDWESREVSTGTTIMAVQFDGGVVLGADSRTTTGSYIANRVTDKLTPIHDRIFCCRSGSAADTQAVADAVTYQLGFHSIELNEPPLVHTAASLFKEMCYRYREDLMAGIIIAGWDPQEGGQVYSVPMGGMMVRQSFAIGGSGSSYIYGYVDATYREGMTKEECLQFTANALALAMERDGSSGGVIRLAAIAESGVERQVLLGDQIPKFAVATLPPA
How it was run: as §2

Cc1ccc(OS(=O)(=O)c2cccc(C(F)(F)F)c2)c(-c2cc(-c3ccccc3)n(CCN[C@@H]3CCNC3)n2)c1 [G4]
Inhibition of the C-L activity (β1) of purified proteasome [1]: selectively inhibits; also recorded: preferentially inhibits | Inhibition of the CT-L activity of purified proteasomes [2]: potently inhibit; also recorded: selectively inhibits; also recorded: preferentially inhibits

Cc1ccc(OS(=O)(=O)c2ccc(F)c([N+](=O)[O-])c2)c(-c2cc(-c3ccccc3)n(CCN[C@@H]3CCNC3)n2)c1 [G4–21]
Activation of the CT-L activity of proteasomes [2]: up to 200%

Cc1ccc(OS(=O)(=O)c2cccc(C(F)(F)F)c2)c(-c2cc(C3CCCCC3)n(CCN[C@@H]3CCNC3)n2)c1 [G4-40]
Inhibition of the CT-L activity of purified proteasomes [2]: potently inhibit

Cc1ccc(OS(=O)(=O)c2cccc(C(F)(F)F)c2)c(-c2cc(C3CCCN(C(=O)N[C@@H]4CCNC4)C3)n(CCN[C@@H]3CCNC3)n2)c1 (stereo partly shown) [G4-42]
Inhibition of the CT-L activity of purified proteasomes [2]: potently inhibit

CC1=C(COC(=O)Cn2nc(-c3cc(C)ccc3OS(=O)(=O)c3cccc(C(F)(F)F)c3)cc2-c2ccccc2)Cc2ccccc21 [G4-16]
Activation of the CT-L activity of proteasomes [2]: up to 200%

Cc1ccc(OS(=O)(=O)c2cccc(C(F)(F)F)c2)c(-c2cc(-c3ccccc3)n(CC(=O)N[C@@H]3CCNC3)n2)c1 [G4-1]
Inhibition of proteasomal CT-L activity of cell extracts [3]: effectively inhibit | Inhibition of proteasomal activity after preincubation ([4]; 10 μM, 30 min preincubation with RPMI 8226 cell extracts): nearly complete inhibition | Inhibitor dissociation half-life ([4]; after 25-fold dilution from 10 to 0.4 μM): approximately 3.2 min | Mode of proteasome inhibition ([4]; jump dilution, upward curvature of progress curve): reversibility | Body weight of mice over the course of treatment (LNCaP tumors): maintained normal weight gain | Systemic toxicity in mice (LNCaP tumors): without apparent systemic toxicity | Tumor growth in vivo (LNCaP tumors; nude mice bearing LNCaP tumors): effectively suppressed tumor growth | Impact of acquired resistance to bortezomib or carfilzomib on anticancer effect [5]: not negatively impacted | Anticancer activity against cancer cell lines [6]: good anticancer activity | Inhibition of the CT-L activity of purified proteasomes [2]: most potent inhibitor | Activity against the T-L activity of cell extracts [7]: no activity | Inhibition of proteasomal C-L activity of cell extracts [8]: effectively inhibit

Cc1ccc(OS(=O)(=O)c2cccc(C(F)(F)F)c2)c(-c2cc(C3CCCNC3)n(CCN[C@@H]3CCNC3)n2)c1 (stereo partly shown) [G4-41]
Inhibition of the CT-L activity of purified proteasomes [2]: potently inhibit
